Results on one compound are retold here after PMC8686831 (Molecular pharmaceutics, 2021).

Data set [1] has as its system HCT116 p53^−/− subcutaneous xenograft tumors. Description: Survival study in subcutaneous xenograft mice. In kind it is in vivo, athymic nude mice. In short, it runs like this:
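Nude mice carried s.c. HCT116 p53+/+ or p53−/− xenografts (10^6 cells, 1:1 media/matrigel). At a mean tumor volume of 100 ± 10 mm3 they were randomized. Dosing was i.v. every 3–4 days for 5 cycles: approximately 74 MBq test compound in 100 μL 30% PEG300 vehicle, or vehicle alone. The p53−/− study added a stable-iodine analogue cohort (approx. 80 μg/kg). Weights were taken daily. Endpoints: distress, significant weight loss, tumor >800 mm3, or ulceration >5 mm.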

Data set [2] has as its system healthy athymic nude mice. The data set is described as follows: ^127I-PARPi toxicity study in healthy mice. Format: in vivo. Conditions: 2.05 mg/kg intravenously.

Turning to `O=C(c1cccc([127I])c1)N1CCN(C(=O)c2cc(Cc3n[nH]c(=O)c4ccccc34)ccc2F)CC1` [^127I-PARPi], in data set [1], the “Effect on overall / median survival compared to vehicle” value is listed as “No significant increase in median survival” and the “Improvement of median survival compared to vehicle control group” value is on record as “+26%”. The “Median survival (weeks)” value in data set [1] (i.v., ^123I-MAPi 74 MBq or ^127I-PARPi approx. 80 μg/kg, every 3–4 days, 5 cycles) turned out to be 3.071 weeks. For the same compound, in data set [2] (healthy mice), the “Toxicity (immunohistochemical and blood chemistry analysis)” value is listed as “no toxicity was observed”. In data set [2] (vs. vehicle), the “Markers associated with liver toxicity (ALP, ALT, AST)” value is recorded as “no significant variation compared to vehicle cohorts”.
